Data taken from the EternaBench riboswitch data.

Tested on: MS2 coat protein
Assay: apparent Kd, MS2 coat protein; higher = weaker binding; RNA-MaP array; FMN 200 µM where present
How it was run: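 The titrant was SNAP-549-labelled MS2 coat protein, run from 0.7 or 1.5 nM in doubling steps to 3 µM. It was applied to designs transcribed by stalled E. coli RNA polymerase on Illumina sequencing-chip clusters, without ligand first and then with constant ligand, in 100 mM Tris-HCl pH 7.5, 80 mM KCl, 4 mM MgCl2, BSA, DTT, yeast tRNA and Tween-20. The apparent Kd is the median of filtered per-cluster binding-curve fits, with green signal normalised to red-channel RNA signal and control-cluster median Fmax.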

[1] = designed as: OFF switch for flavin mononucleotide, no ligand
[2] = ligand present: flavin mononucleotide, designed as: OFF switch for flavin mononucleotide
[3] = designed as: ON switch for flavin mononucleotide, no ligand
[4] = ligand present: flavin mononucleotide, designed as: ON switch for flavin mononucleotide

UAUGGGUGUGUGAGGAUAUACGAAGGCAGUGGCCAGUAGAAGGUACAUGAGGAUCACCCAUGUGUCCAAAAGUG
apparent Kd [1]: 14.1 nM | apparent Kd [2]: 18.4 nM

UAUGGUAAAGUCAGGAUAUACGUGCAGUUUUCUGGGUAGAAGGGACAUGAGGAUCACCCAUGUAUGGUAGUGUU
apparent Kd [1]: 118 nM | apparent Kd [2]: 142 nM

UAUGUAUUCGUAGGAUAUCCGUCGCCACCGUGUGGAGAAGGACGAACAUGAGGAUCACCCAUGUAUCAUGGUGUAGACACUUUC
apparent Kd [1]: 126 nM | apparent Kd [2]: 183 nM

UAUGUAUUCGUAGGAUAUCCGUCGCCACCGUGUGGAGAAGGACGAACAUGAGGAUCACCCAUGUAUCAUGGUGUAGACACUUUU
apparent Kd [1]: 98.4 nM | apparent Kd [2]: 154 nM

UAUGUGUCAGGAUAUGGAUUAGUUCGGGAUUCGGAACUGGUUCAGAAGGGACAUGAGGAUCACCCAUGUUUUUC
apparent Kd [1]: 33.1 nM | apparent Kd [2]: 169 nM

UAUGUGUCAGGAUAUUAGUAGUGUGUGGAUACAUAUAUUGCUGAGAAGGGACAUGAGGAUCACCCAUGUACCUU
apparent Kd [1]: 16.2 nM | apparent Kd [2]: 17.5 nM

UAUGUGUCAGGAUAUUGUUAGUUUAGUUGUUUGUAUUAGUUCGAGAAGGGACAUGAGGAUCACCCAUGUUGUUU
apparent Kd [1]: 30.9 nM | apparent Kd [2]: 28.6 nM

UAUGUGUGAGGAUAUGGUAAAGAUAAGAUGAUGAAAGAACUCCAGAAGGCACAUGAGGAUCACCCAUGUAGAUA
apparent Kd [1]: 22.8 nM | apparent Kd [2]: 45.6 nM

UAUGUUUUAGGAUAUUGUACUGCUGACAUGAGGAUCACCCAUGUAUGCUAACUCGGCUGUCGAGAAGGAGAAUAUG
apparent Kd [1]: 64.3 nM | apparent Kd [2]: 56 nM

UAUUAGUUAGGAUAUACAUGAGGAUCACCCAUGUCACGGGUCCACUUGUCCUAUGCGUGUAGAAGGAGCGACCC
apparent Kd [1]: 19.5 nM | apparent Kd [2]: 20.8 nM

UAUUAUUUAUGAUAUUAUGACAGUAGAAGGCUAUACAUGUUGAUACAUGAGGAUCACCCAUGUAUAGAGGAUAUAUACAUAAAU
apparent Kd [1]: 1010 nM | apparent Kd [2]: 884 nM

UAUUGCGCCGUAAAAUAACACAUGAGGAUCACCCAUGUGACACAGGAUAUGACCAGAUCAGAAAGUCAGAAGGGUGAAAACGGC
apparent Kd [3]: 99.6 nM | apparent Kd [4]: 21.6 nM

UAUUUAUAGCAAGGAUAUGAUUAUUAUUAUUUAUCAGAAGGUGCACAUGAGGAUCACCCAUGUUUUACAAUUUGUAAUUUAAUU
apparent Kd [1]: 38.6 nM | apparent Kd [2]: 25.1 nM

UAUUUUAACUAAGGAUAUCUGUAUUAUGUUGAAACAUGAGGAUCACCCAUGUUCAUGAUAUUAUAGGAGAAGGUAGAUGAAUAA
apparent Kd [3]: 6.75 nM | apparent Kd [4]: 6.01 nM

UCAACCGGCGCCGGUUAAACAUGAGGAUCACCCAUGUACUCCAGAAGGCCGCCCAAGAACGGAGUGGAGGAUAUGGAGGUUCUC
apparent Kd [3]: 45.1 nM | apparent Kd [4]: 28.7 nM

UCACGAGACUAAGGAUAUGGAGUGUCAACAUAAAACAUGAGGAUCACCCAUGUAAAGAGUACGAUUCAGAAGGUAGAGACGUGA
apparent Kd [3]: 43 nM | apparent Kd [4]: 25.1 nM

UCACGGGAUUGAGGAUAUAUAUUAAUUUUUACAAUAGAAGGCAAAUUUUUAGUUUUUUCACUUUACAUGAGGAUCACCCAUGUU
apparent Kd [1]: 27.5 nM | apparent Kd [2]: 25.5 nM

UCACGGGUUUGAGGAUAUAUAUUUAUUAUUUUAAUAGAAGGCAAAGAGAUAGUUUUUUCACUAUACAUGAGGAUCACCCAUGUU
apparent Kd [1]: 41.5 nM | apparent Kd [2]: 36 nM

UCACGGUAUGUAGGAUAUGCAUAGCAUUGCUAUGCAGAAGGACAUGAGGAUCACCCAUGUAUGUAUUCCAUACUAAUCCCGUGG
apparent Kd [1]: 5.57 nM | apparent Kd [2]: 5.66 nM

UCAGGCUUCGAGAAGGACAUGAAUCGUAGCAUUGCUACGAUCAUAGAUACAUGAGGAUCACCCAUGUAGGAUAUCGGAGUCUGC
apparent Kd [1]: 5.8 nM | apparent Kd [2]: 5.87 nM

UCAGGCUUCGAGAAGGACAUGAGGAUCACCCAUGUUAGUGUGAAGCAGCCGUGAGGCUGCAUCAUGUAGGAUAUCGGAGUCUGC
apparent Kd [1]: 25.5 nM | apparent Kd [2]: 189 nM

UCAUACAUGACAUGACAUGACAUGAGGAUCACCCAUGUUUACAAGGAUAUGUACAUGAAACAUGUACAGAAGGUGUAUUGGACU
apparent Kd [1]: 42.4 nM | apparent Kd [2]: 150 nM

UCAUAUAUACAAGGAUAUCAAUUAUUUACACAUCCUACAUGAGGAUCACCCAUGUUUUAAUAUAUUGAGAAGGUGUAAUGUCGG
apparent Kd [3]: 24.9 nM | apparent Kd [4]: 31.9 nM

UCAUAUUUACAAGGAUAUCAAUUAUUUAUACAUCCUACAUGAGGAUCACCCAUGUUAAUAUAUUUUGAGAAGGUGUAUUGUCGG
apparent Kd [3]: 32.1 nM | apparent Kd [4]: 31.2 nM

UCAUCGUGAGGAUAUUAUCGUAAGUGCAGGGUCUGACUUAGUAAGAAGGCACAUGAGGAUCACCCAUGUCCCUC
apparent Kd [1]: 20.2 nM | apparent Kd [2]: 28.5 nM

UCAUUGUCAGGAUAUCUUAAUAACGGUUCACUGUUUUAUUUGGAGAAGGGACAUGAGGAUCACCCAUGUUCCUG
apparent Kd [1]: 18.3 nM | apparent Kd [2]: 20.8 nM

UCAUUUACCACAGGAUAUAUUCAUAUACAGUUGUUUGGCUCUUACAUGUUAGUAGAAGGGUGCAACAUGAGGAUCACCCAUGUA
apparent Kd [3]: 298 nM | apparent Kd [4]: 163 nM

UCCACUACUGAGAAGGGAUACAUAUAAUUCUAGUCAGGAUAUCGAUACAGUGCAGCAUGAGGACAUGAGGAUCACCCAUGUAUU
apparent Kd [3]: 18.9 nM | apparent Kd [4]: 16 nM

UCCACUACUGAGAAGGGAUACAUAUAAUUUUAGUCAGGAUAUCGAUACAGUGCAGCAUGAGGACAUGAGGAUCACCCAUGUAUU
apparent Kd [3]: 22.3 nM | apparent Kd [4]: 15.2 nM

UCCACUGCUGAGAAGGGAUACAUAUGGUUCUAGUCAGGAUAUCGAUACAGUGCAGCAUGAGGACAUGAGGAUCACCCAUGUAUU
apparent Kd [3]: 25.6 nM | apparent Kd [4]: 18.6 nM

UCCGACCUAGGAUAUACCUGGGCCGCCUCGUGUUAUCACCUACAUGAGGAUCACCCAUGUAGAAGGAGGACGGU
apparent Kd [1]: 46.7 nM | apparent Kd [2]: 64.1 nM

UCCGCAUCUGAGAAGGGAUCUCCGCGGAAGGGAUCAGGAUAUCGGACAUGAGGAUCACCCAUGUGCCGUUAAAGGACACCUGGU
apparent Kd [2]: 7.36 nM

UCCGCGCGCGUAGGAUAUACAUGAGGAUCACCCAUGUACCCAUAUGGCUUCCUGAAUCUUGCAAUGUAGAAGGACGCCCGUGGG
apparent Kd [1]: 35.8 nM | apparent Kd [2]: 36.1 nM

UCCGCUAUCUAGAAGGAUAUGCGUAUAUAAACAUGAGGAUCACCCAUGUACCGGCGAAAACCGGUGCAGAAGGUUUAGCUAGUGA
apparent Kd [3]: 431 nM | apparent Kd [4]: 65.7 nM

UCCUAACAUGAGGAUCACCCAUGUCAGGAUAUGAUACUAUGUACUUCGGUACAUAGUAUCAGAAGGGACAUCCU
apparent Kd [1]: 15.3 nM | apparent Kd [2]: 16.6 nM

UCCUCUGUAUGAGGAUAUCCGAAUACGUGAGGCGCUGCCGGCUCAUCAUCAGGAGAAGGCAUACAUGAGGAUCACCCAUGUCGA
apparent Kd [1]: 141 nM | apparent Kd [2]: 63.3 nM

UCCUGACAUGAGGAUCACCCAUGUUAGGAUAUGGCUUAGGGCGCGUCUGUGUGUUGGGUUAGAAGGGAUGUGGG
apparent Kd [1]: 17.6 nM | apparent Kd [2]: 16.8 nM

UCCUGGCGAGGAUAUACAAUGUUUUUCACGUUUUGUUUCGAACAUGAGGAUCACCCAUGUAGAAGGUGCUACUG
apparent Kd [1]: 53.2 nM | apparent Kd [2]: 44.7 nM

UCCUUCUGUUGAGGAUAUGUAAGACAGCGACUGCUAUUGCGGCACGCUGAUACAGAAGGCAACAUGAGGAUCACCCAUGUUCAA
apparent Kd [1]: 22.9 nM | apparent Kd [2]: 199 nM

UCCUUGGUACAGAAGGACCGAGCUCAGUAGCAGGUAGGAUAUGUACAUGAGGAUCACCCAUGUCAGCGGUAAUUACCAGUUUUC
apparent Kd [1]: 57.5 nM | apparent Kd [2]: 24.2 nM

UCCUUGGUACAGAAGGACCGAGCUCCGUAGCAGGUAGGAUAUGUACAUGAGGAUCACCCAUGUCAGCGGUAAUUACCAGUAUUC
apparent Kd [1]: 40.2 nM | apparent Kd [2]: 29.1 nM

UCCUUGUCCUGAGGAUAUCCGCGGUUCCCAUAAGGAGAAGGCAGGACAUGAGGAUCACCCAUGUACCCAGAAAACGUGCAGAGU
apparent Kd [1]: 24 nM | apparent Kd [2]: 156 nM

UCGACGAAAGUCGAACGAUGUAGCAGAAGGACAUGAGGAUCACCCAUGUCAGCUGUAACAGCCAUGUAGGAUAUGCUACAUCGC
apparent Kd [1]: 4.27 nM | apparent Kd [2]: 5.7 nM

UCGAUGCGAGGAUAUACAAGGGCAACUACUGCCGCUAUAUAACAUGAGGAUCACCCAUGUAGAAGGCGCAUAUA
apparent Kd [1]: 22.1 nM | apparent Kd [2]: 30.2 nM

UCGCGGGUGCAGAAGGGAUAGGCCUAUUUUCGUGGUAUCCAAACUUAACAUGAGGAUCACCCAUGUCAGGAUAUGCCCACGCGA
apparent Kd [1]: 8.72 nM | apparent Kd [2]: 10.7 nM

UCGGCGCGAGGAUAUGCGGCUGGUGCUUCGGGCCCUCGCGUACAUGAGGAUCACCCAUGUAGAAGGCGCGCCGC
apparent Kd [1]: 32.2 nM | apparent Kd [2]: 38.6 nM

UCGUACAUUCGAGGAUAUCGGUGAUUAAUAAUACGAGAAGGCGAUUUUAGGCAUAAAGCCUUAGACAUGAGGAUCACCCAUGUA
apparent Kd [3]: 89.7 nM | apparent Kd [4]: 53.7 nM

UCGUAUAAGGGCAUUACACAUGAGGAUCACCCAUGUACGUUAGAGGAUAUGCAUUCCAGUCGAACGUAGAAGGUUAGAGAAGGG
apparent Kd [1]: 307 nM | apparent Kd [2]: 268 nM

UCGUAUAAGGGCAUUACACAUGAGGAUCACCCAUGUACGUUAGAGGAUAUGCAUUCCAGUUGAACGUAGAAGGCUAGAGAAGGG
apparent Kd [1]: 132 nM | apparent Kd [2]: 129 nM

UCGUAUACACAAGGAUAUCGAUGGCUUGUAGAUGCUACAUGAGGAUCACCCAUGUUUUUAUAUUGUGAGAAGGUGUAGUGUCGU
apparent Kd [3]: 141 nM | apparent Kd [4]: 221 nM

UCGUUUUUUGAGGAUAUGCGACGUUCCUUCGUCGUAGAAGGCGAUACAUGAGGAUCACCCAUGUUUAUGGGCAU
apparent Kd [1]: 108 nM | apparent Kd [2]: 138 nM

UCUAAUUAGUGAGGAUAUACAUAAUUUAUUACUGUAGAAGGCACAAACCUCAAGACAUGAGGAUCACCCAUGUGGUAUUUAGAU
apparent Kd [1]: 158 nM | apparent Kd [2]: 362 nM

UCUAGGGACGCAGGAUAUGGAGUGAGUGUCUAUCACAUGAGGAUCACCCAUGUUUGGGUCUCACGCUAGAAGGGCGAAUGUGGG
apparent Kd [3]: 357 nM | apparent Kd [4]: 63.5 nM

UCUGCAUAGUCAGGAUAUGCAAAGUAAUGUAUGGAAACAUACAUUACAACAUGAGGAUCACCCAUGUAGAAGGGACUGUGCAGA
apparent Kd [1]: 14 nM | apparent Kd [2]: 13 nM

UCUGCCGCCGUGAGGAUAUGCCCAAAGAAAAGCGGGCAGAAGGCACAUGAGGAUCACCCAUGUCCCGCGGUUUU
apparent Kd [1]: 18 nM | apparent Kd [2]: 38.4 nM
